Among the data in ChEMBL document CHEMBL1126159, “A novel class of enkephalinase inhibitors containing a C-terminal sulfo group” (J Med Chem, 1992) are IC50 and ED50 values, retold here.

For assay [1], the target named is T1, Neprilysin (Rattus norvegicus, UniProt P07861).
T1 sequence (P07861 whole entry): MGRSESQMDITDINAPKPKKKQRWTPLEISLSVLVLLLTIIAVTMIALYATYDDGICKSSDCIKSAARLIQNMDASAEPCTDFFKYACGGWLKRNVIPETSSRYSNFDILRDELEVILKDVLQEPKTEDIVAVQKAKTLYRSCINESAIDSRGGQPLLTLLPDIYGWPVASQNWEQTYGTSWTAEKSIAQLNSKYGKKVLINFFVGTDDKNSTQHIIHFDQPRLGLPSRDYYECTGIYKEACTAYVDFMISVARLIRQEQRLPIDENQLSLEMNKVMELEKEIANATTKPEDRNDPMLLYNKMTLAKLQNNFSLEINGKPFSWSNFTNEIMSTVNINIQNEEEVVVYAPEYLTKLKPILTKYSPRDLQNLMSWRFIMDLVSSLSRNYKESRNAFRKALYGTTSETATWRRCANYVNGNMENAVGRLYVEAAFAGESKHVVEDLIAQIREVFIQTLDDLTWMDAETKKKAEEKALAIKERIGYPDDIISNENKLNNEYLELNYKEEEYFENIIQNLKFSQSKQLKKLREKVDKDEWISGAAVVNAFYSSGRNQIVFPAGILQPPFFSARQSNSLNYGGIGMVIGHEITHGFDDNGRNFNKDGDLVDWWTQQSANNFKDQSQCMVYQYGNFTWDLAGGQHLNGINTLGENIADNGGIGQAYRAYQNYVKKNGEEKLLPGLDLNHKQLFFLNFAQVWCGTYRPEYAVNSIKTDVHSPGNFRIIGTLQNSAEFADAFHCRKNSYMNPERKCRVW
Nature of the assay: The compound was tested in vitro for its inhibitory activity against Enkephalinase enzyme. The gist of the method: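 Rat striatal membranes (male Std:Wistar) were solubilized with 1% Triton X-100 in 50 mM Tris-HCl pH 7.7 and fractionated on DEAE-cellulose; the enkephalin dipeptidylcarboxypeptidase fraction served as enzyme. IC50 by log-probit from 3–4 concentrations, run 2–3 times.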

For assay [2], the target named is T2, Angiotensin-converting enzyme (Oryctolagus cuniculus, UniProt P12822).
T2 sequence (P12822 whole entry): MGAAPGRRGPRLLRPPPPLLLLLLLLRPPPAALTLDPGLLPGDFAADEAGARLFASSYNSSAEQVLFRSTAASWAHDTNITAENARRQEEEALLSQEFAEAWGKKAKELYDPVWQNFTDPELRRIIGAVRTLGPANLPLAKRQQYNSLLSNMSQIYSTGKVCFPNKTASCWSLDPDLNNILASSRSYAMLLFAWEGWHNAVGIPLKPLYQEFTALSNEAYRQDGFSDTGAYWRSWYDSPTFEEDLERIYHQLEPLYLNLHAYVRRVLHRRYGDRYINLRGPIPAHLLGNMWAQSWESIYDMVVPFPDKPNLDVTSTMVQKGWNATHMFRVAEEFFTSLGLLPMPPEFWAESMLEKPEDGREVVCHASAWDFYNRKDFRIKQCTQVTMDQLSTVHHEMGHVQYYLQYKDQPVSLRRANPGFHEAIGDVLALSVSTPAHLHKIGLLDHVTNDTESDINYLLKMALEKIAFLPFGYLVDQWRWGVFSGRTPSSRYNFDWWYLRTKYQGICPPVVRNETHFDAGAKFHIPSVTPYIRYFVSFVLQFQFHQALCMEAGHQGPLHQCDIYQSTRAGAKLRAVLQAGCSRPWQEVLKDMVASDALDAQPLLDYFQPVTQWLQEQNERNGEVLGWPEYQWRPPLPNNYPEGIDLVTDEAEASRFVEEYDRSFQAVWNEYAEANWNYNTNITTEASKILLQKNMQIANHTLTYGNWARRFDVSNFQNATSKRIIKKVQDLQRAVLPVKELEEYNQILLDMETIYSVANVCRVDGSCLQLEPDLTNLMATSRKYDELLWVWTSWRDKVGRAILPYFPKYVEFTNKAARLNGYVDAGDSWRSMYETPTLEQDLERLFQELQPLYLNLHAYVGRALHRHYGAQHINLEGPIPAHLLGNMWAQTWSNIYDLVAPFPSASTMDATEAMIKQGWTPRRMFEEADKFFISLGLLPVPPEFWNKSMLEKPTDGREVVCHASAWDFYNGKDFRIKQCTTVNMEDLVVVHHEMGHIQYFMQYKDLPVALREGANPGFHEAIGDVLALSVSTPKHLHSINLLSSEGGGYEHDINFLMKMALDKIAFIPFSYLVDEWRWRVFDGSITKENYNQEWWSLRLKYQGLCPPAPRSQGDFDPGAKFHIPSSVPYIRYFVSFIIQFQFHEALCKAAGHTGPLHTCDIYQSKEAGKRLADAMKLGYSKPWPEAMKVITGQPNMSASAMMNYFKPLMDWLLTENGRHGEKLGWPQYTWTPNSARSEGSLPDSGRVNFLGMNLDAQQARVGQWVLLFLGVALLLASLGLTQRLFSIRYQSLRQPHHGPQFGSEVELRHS
The experiment in a line: In vitro inhibitory activity against Angiotensin I converting enzyme from rabbit lung. The gist of the method: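 Enzyme source was rabbit lung ACE. The inhibition procedure followed an earlier published method.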

In assay [3] the target is T1, Neprilysin. The experiment in a line: In vitro inhibitory activity against enkephalinase enzyme from rat. The gist of the method:
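Rat striatal membranes (male Std:Wistar) were solubilized with 1% Triton X-100 in 50 mM Tris-HCl pH 7.7 and fractionated on DEAE-cellulose; the enkephalin dipeptidylcarboxypeptidase fraction served as enzyme. […] Reaction was stopped with 0.2 N HCl, products separated on Porapak Q, and [3H]Tyr-Gly-Gly measured. IC50 by log-probit from 3–4 concentrations, run 2–3 times.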

The target in assay [4] is T2, Angiotensin-converting enzyme. Nature of the assay: In vitro inhibitory activity against angiotensin I converting enzyme (ACE) from rabbit lung.
In assay [5] the test system is Mus musculus. Nature of the assay: The compound was tested for administrating the compound intravenously. Format: functional. The note with it: iv. The gist of the method:
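Female ddY mice (18–22 g) were dosed iv 5 min before ip phenylbenzoquinone (0.03% in 5% aqueous EtOH, 10 mL/kg). Writhes were counted for 15 min starting 5 min after phenylbenzoquinone. More than 50% reduction versus vehicle control counted as effective; ED50 given with 95% confidence limits.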

In assay [6] the test system is Mus musculus. Nature of the assay: The compound was tested for administrating the compound intracisternally. Format: functional. The gist of the method: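 Female ddY mice (18–22 g) received 10 µL aqueous solution intracisternally 1 min before ip phenylbenzoquinone (0.03% in 5% aqueous EtOH, 10 mL/kg). Writhes were counted for 15 min starting 5 min after phenylbenzoquinone. Mice with behavioural change after injection were excluded. More than 50% reduction versus vehicle control counted as effective; ED50 given with 95% confidence limits.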

A word on the IC50: it is the midpoint of a concentration-inhibition curve. Regarding `O=C(Nc1ccc(S(=O)(=O)O)cc1)C(CS)Cc1ccc([N+](=O)[O-])cc1` (stereo unspecified), 14 nM corresponded to half-maximal inhibition on Neprilysin [1] (IC50).

With `O=C(Nc1cccc(S(=O)(=O)O)c1)C(CS)Cc1ccccc1` (stereo unspecified), the figures for the IC50 (in assay [2]; on Neprilysin [3]) were 290 µM and 0.27 nM, respectively.

As to `CC(C)CC(CS)C(=O)NCCS(=O)(=O)O` (stereo unspecified), on Neprilysin [1], the 50% inhibitory concentration (IC50) was determined as 5.2 nM.

On to `O=C(Nc1ccc(S(=O)(=O)O)cc1)C(CS)Cc1ccccc1` (stereo unspecified), for which the half-inhibitory concentration (IC50) amounted to 210 µM in assay [2] and 1.7 nM against Neprilysin [3].

`O=C(Nc1ccc(S(=O)(=O)O)cc1)C(CS)Cc1ccc(C(F)(F)F)cc1` (stereo unspecified) came in with an IC50 on Neprilysin [3] of 150 nM.

As for `O=C(Nc1ccc(S(=O)(=O)O)cc1)C(CS)Cc1cccc2ccccc12` (stereo unspecified), on Neprilysin [3], 34 nM corresponded to half-maximal inhibition (IC50).

As to `O=C(C(CS)Cc1ccccc1)N(CCS(=O)(=O)O)C1CC1` (stereo unspecified), the IC50 at Neprilysin [3] amounted to 4200 nM.

At Neprilysin [3], `Cc1ccc(CC(CS)C(=O)NCCS(=O)(=O)O)cc1` (stereo unspecified) registered an IC50 of 3.1 nM.

`CN(C)c1ccc(CC(CS)C(=O)Nc2ccc(S(=O)(=O)O)cc2)cc1` (stereo unspecified) had an IC50 against Neprilysin [3] of 14 nM.

For `COc1ccc(CC(CS)C(=O)Nc2ccc(S(=O)(=O)O)cc2)cc1` (stereo unspecified), the 50% inhibitory concentration (IC50) at Neprilysin [3] turned out to be 3.2 nM.

At Neprilysin [3], `Cc1ccc(CC(CS)C(=O)Nc2cccc(S(=O)(=O)O)c2)cc1` (stereo unspecified) registered an IC50 of 2.5 nM.

The compound `O=C(NCCCS(=O)(=O)O)C(CS)Cc1ccccc1` (stereo unspecified) displayed an IC50 against Neprilysin [3] of 5.4 nM.

For `O=C(Nc1ccc(S(=O)(=O)O)c2ccccc12)C(CS)Cc1ccccc1` (stereo unspecified), the results for the IC50 (at Neprilysin [1]; in assay [4]) were 7.4 nM and 37 µM, respectively.

For the compound `O=C(NCCS(=O)(=O)O)C(CS)Cc1cccc2ccccc12` (stereo unspecified), the IC50 on Neprilysin [3] was determined as 8.4 nM.

Compound `O=C(Nc1ccccc1S(=O)(=O)O)C(CS)Cc1ccccc1` (stereo unspecified) returned an IC50 on Neprilysin [3] of 140 nM.

`O=C(NCCS(=O)(=O)[O-])[C@H](CS)Cc1ccccc1.[Na+]`: the half-maximal inhibitory concentration (IC50) was 740 µM in assay [2] and 4.4 nM against Neprilysin [3]. In addition, the ED50 in the assay on Mus musculus [5] was 43.3 mg/kg; with Mus musculus [6], 17.7 µg mouse-1.

Turning to `O=C(Nc1ccc(S(=O)(=O)O)cc1)C(CS)CCCc1ccccc1` (stereo unspecified), at Neprilysin [3], the concentration for half-maximal inhibition (IC50) amounted to 110 nM.

As for `O=C(Nc1ccc(S(=O)(=O)O)cc1)C(CS)Cc1noc2ccccc12` (stereo unspecified), at Neprilysin [3], half-maximal inhibition (IC50) required 12 nM.

Consider `O=C(NCc1ccc(S(=O)(=O)O)cc1)C(CS)Cc1ccccc1` (stereo unspecified), for which the concentration for half-maximal inhibition (IC50) on Neprilysin [3] came out at 11 nM.

Consider `O=C(NCCS(=O)(=O)[O-])[C@@H](CS)Cc1ccccc1.[Na+]`, for which the IC50 in assay [2] was determined as 430 µM; against Neprilysin [3], 0.82 nM. The ED50 amounted to 8.5 mg/kg in the assay on Mus musculus [5] and 11.8 µg mouse-1 in the assay with Mus musculus [6].

As to `O=C(NCCS(=O)(=O)[O-])C(CS)Cc1ccccc1.[Na+]` (stereo unspecified), the IC50 was 720 µM in assay [2] and 1.5 nM against Neprilysin [3]. For the same compound, the ED50 in the assay with Mus musculus [5] was determined as 18 mg/kg; in the assay with Mus musculus [6], 20 µg mouse-1.

`O=C(Nc1ccc(S(=O)(=O)O)cc1)C(CS)Cc1cccnc1` (stereo unspecified) displayed an IC50 at Neprilysin [3] of 33 nM.

Turning to `O=C(NCS(=O)(=O)O)C(CS)Cc1ccccc1` (stereo unspecified), the figures for the concentration for half-maximal inhibition (IC50) (in assay [2]; against Neprilysin [3]) were 12 µM and 2.2 nM, respectively.

`O=C(NCCS(=O)(=O)O)C(CS)CCCc1ccccc1` (stereo unspecified): the IC50 against Neprilysin [3] amounted to 11 nM.

With `CN(CCS(=O)(=O)O)C(=O)C(CS)Cc1ccccc1` (stereo unspecified), half-maximal inhibition against Neprilysin [3] (IC50) required 490 nM.

Take `O=C(Nc1ccc(S(=O)(=O)O)cc1)C(CS)Cc1ccc(F)cc1` (stereo unspecified): at Neprilysin [3], the IC50 was found to be 5 nM.

With `CC(C)CC(NC(=O)C(CS)Cc1ccccc1)S(=O)(=O)O` (stereo unspecified), it took 250 nM to reach half-maximal inhibition on Neprilysin [3] (IC50).

As to `CC(C)CC(CS)C(=O)Nc1cccc(S(=O)(=O)O)c1` (stereo unspecified), on Neprilysin [3], the half-inhibitory concentration (IC50) came to 2.4 nM.

In the case of `CC(NC(=O)C(CS)Cc1ccccc1)S(=O)(=O)O` (stereo unspecified), at Neprilysin [3], the IC50 is 31 nM.

In turn, `COc1ccc(CC(CS)C(=O)NCCS(=O)(=O)O)cc1` (stereo unspecified) came in with an IC50 against Neprilysin [3] of 4.4 nM.

`CC(C)CC(CS)C(=O)Nc1ccc(S(=O)(=O)O)cc1` (stereo unspecified) yielded a 50% inhibitory concentration (IC50) on Neprilysin [3] of 0.9 nM.

As for `CN(C)c1ccc(CC(CS)C(=O)NCCS(=O)(=O)O)cc1` (stereo unspecified), at Neprilysin [3], the IC50 is 37 nM.

`O=C(NCCS(=O)(=O)O)C(CS)Cc1ccc([N+](=O)[O-])cc1` (stereo unspecified): the IC50 on Neprilysin [1] was found to be 17 nM.

At Neprilysin [3], `O=C(Nc1ccc(S(=O)(=O)O)cc1)C(CS)Cc1ccc(-c2ccccc2)cc1` (stereo unspecified) displayed an IC50 of 52 nM.

`Cc1ccc(CC(CS)C(=O)Nc2ccc(S(=O)(=O)O)cc2)cc1` (stereo unspecified): the IC50 against Neprilysin [3] is 1.1 nM.

`O=C(NCCS(=O)(=O)O)C(CS)Cc1ccc(F)cc1` (stereo unspecified) gave an IC50 on Neprilysin [3] of 3.5 nM.

With `O=C(O)CNC(=O)C(CS)Cc1ccccc1` (stereo unspecified) [THIORPHAN], the ED50 in the assay on Mus musculus [5] worked out at 72 mg/kg; with Mus musculus [6], 17 µg mouse-1.
